# Assay outcomes from PubChem.
# Shown are actives, neighbours in structure and some others; about 1.5% of the full set was active somewhere.
# S100A4 inh HTS = inhibitors of S100A4-myosin IIA peptide binding, primary screen, biochemical, fluorescence polarization, TAMRA-MyoIIA peptide; AID 652163, 2013; inhibition, % at 10.7 µM; Protein S100-A4 (Homo sapiens), P26447; 360,000 tested, 0.14% active;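 active = mean inhibition of at least 70% across replicates, with every replicate also reaching that level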
#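 Assay system: human S100A4 monomer with TAMRA-labelled myosin IIA peptide / Buffer or medium: Calcium-containing HEPES buffer, pH 7.2 / Reagent: TAMRA-labelled myosin IIA heavy-chain peptide probe, 5 nM / Compound: one dose per compound / Timing: polarization read 5 min after assay mix addition, stable 5–60 min / Benchmarks: neutral control DMSO, positive control TFP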
# RAD52 anneal inh = RAD52 DNA annealing inhibitors, primary screen, biochemical, FRET, single point, set 2 | recombinant RAD52 DNA annealing, FRET fluorescence | inhibition, % at 18.7 µM | 360,000 tested, 0.46% active | DNA repair protein RAD52 homolog (Homo sapiens), P43351;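 active = every replicate showing at least 50% inhibition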
# INS-1E GSIS act = GLuc luminescence reporter in INS-1E cells, primary screen for activators of glucose-dependent secretion of insulin | activation, % at 16.6 µM | 370,000 tested, 0.61% active | INS-1E GLuc reporter insulin secretion, 2-3 h;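 active = lowest replicate activation of at least 40%, so every replicate reaches that level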
# AF4-AF9 inh = inhibitors of AF4 peptide binding to AF9, primary screen, biochemical, AlphaScreen, biotin-AF4 peptide, FLAG-AF9, single point | inhibition, % at 10 µM | 350,000 tested, 0.47% active;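 active = every replicate reaching a set inhibition limit, whatever the replicate mean, cut at about 25% in these data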
# ERAP1 HTS inh = human ERAP1 aminopeptidase inhibitors, primary screen, biochemical, single point, plate reader; inhibition, % at 10.7 µM; recombinant ERAP1, Leu-AMC fluorescence, 60 min; Endoplasmic reticulum aminopeptidase 1 (Homo sapiens), Q9NZ08; 340,000 tested, 0.15% active;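 active = mean replicate inhibition of at least 30%, or all replicates individually reaching that 30% level; inactive = mean below 30% and not every replicate reaching it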
# Target sequence (Q9NZ08 whole entry, looked up): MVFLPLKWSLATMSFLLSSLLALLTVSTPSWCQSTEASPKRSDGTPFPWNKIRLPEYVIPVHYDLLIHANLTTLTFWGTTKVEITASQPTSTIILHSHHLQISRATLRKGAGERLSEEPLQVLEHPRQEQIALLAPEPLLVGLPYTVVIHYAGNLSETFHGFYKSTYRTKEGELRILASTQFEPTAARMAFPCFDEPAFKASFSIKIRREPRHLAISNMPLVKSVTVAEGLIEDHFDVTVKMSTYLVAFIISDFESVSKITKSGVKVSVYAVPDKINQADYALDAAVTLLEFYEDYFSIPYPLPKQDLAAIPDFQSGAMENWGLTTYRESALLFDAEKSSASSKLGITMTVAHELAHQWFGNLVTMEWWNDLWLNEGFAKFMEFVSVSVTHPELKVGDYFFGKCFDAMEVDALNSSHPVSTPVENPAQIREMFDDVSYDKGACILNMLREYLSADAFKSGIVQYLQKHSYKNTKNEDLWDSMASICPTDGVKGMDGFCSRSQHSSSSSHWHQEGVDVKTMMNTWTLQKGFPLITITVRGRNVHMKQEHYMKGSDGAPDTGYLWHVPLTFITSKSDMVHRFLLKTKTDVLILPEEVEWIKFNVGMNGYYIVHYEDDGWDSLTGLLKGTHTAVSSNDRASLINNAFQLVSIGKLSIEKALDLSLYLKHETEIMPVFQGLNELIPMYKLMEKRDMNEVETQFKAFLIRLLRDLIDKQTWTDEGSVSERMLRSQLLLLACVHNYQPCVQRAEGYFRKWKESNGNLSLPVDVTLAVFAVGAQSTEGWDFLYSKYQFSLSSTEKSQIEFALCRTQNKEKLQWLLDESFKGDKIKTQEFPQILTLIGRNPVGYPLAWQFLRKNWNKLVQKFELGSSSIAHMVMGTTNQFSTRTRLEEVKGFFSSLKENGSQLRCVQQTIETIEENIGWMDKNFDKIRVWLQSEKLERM
# Hits are given with their value; - = inactive; . = not tested or not shown.
SMILES,S100A4 inh HTS,RAD52 anneal inh,INS-1E GSIS act,AF4-AF9 inh,ERAP1 HTS inh
CC(=O)Nc1ccc2c(c1)C(=O)N(C)C[C@@H](C)[C@@H](CN(C)C(=O)NC(C)C)O2,.,.,-,.,.
C[C@H](CO)N1C[C@H](C)[C@H](CN(C)Cc2ccccc2)OCCCC[C@H](C)Oc2ccc(NS(=O)(=O)c3ccc(Cl)cc3)cc2C1=O,-,52,-,-,-
C[C@@H]1CN([C@H](C)CO)S(=O)(=O)c2ccc(C#Cc3ccc(F)cc3)cc2O[C@H]1CN(C)C,-,-,-,-,-
CCC(CC)NCCOC(=O)c1ccc([N+](=O)[O-])cc1,-,-,-,26,-
C[C@@H]1CN([C@@H](C)CO)C(=O)c2cc(NS(=O)(=O)c3cccs3)ccc2O[C@@H]1CN(C)C(=O)Nc1ccc(F)cc1,-,-,-,47,-
CCCN1C[C@H](C)[C@@H](OC)CN(C)C(=O)c2ccc(NC(=O)c3cccc(F)c3)cc2OC[C@@H]1C,-,-,-,39,-
COc1ccc(S(=O)(=O)NC[C@@H]2CC[C@H]3[C@H](CN3Cc3cc(F)ccc3F)O2)cc1,-,-,.,-,-
COc1ccc2c3c(n(C)c2c1)[C@@H](CO)N(Cc1ccncc1)CC31CCN(C(=O)C2CCCCC2)CC1,-,-,-,-,-
Cc1cc2cc(CNC(=O)c3ccc(S(=O)(=O)N4CCCCC4)cc3)ccc2n1C,-,-,.,-,-
CS(=O)(=O)N1CCCCC1c1cc(C(=O)Nc2cccc3c2CCCC3)no1 (stereo not given),-,-,54,-,-
CCOc1cc(/C=N/NC(=O)C(C)Sc2ccccn2)ccc1O (stereo not given),.,.,70,.,.
O=C(O)CCNc1ccc(NCCC(=O)O)c2c1C(=O)c1ccccc1C2=O,-,-,-,31.9,-
O=C(NC[C@@H]1CC[C@@H]2[C@@H](CN2Cc2ccccc2F)O1)C1CC1,-,-,.,-,-
CCCCNC(=O)CCC(=O)Nc1ccc2nc(N3CCN(C)CC3)cc(C)c2c1,-,-,-,-,-
CC1=NN(c2ccccc2)C(=O)C1C=Nc1ccc(N(C)C)cc1 (stereo not given),-,-,-,31,.
CCC(=O)NC(c1ccc(C)cc1)c1ccc2cccnc2c1O (stereo not given),-,-,.,-,-
CC(C)NC(=O)Nc1ccc2c(c1)CC(=O)N(C)C[C@@H](C)[C@H](CN(C)C)O2,.,.,-,.,.
CN1C(=O)c2cc(NC(=O)c3ccccc3Cl)ccc2OC[C@@H]2O[C@@H](CC(=O)NCC(F)(F)F)CC[C@H]21,127,-,.,-,-
O=C1N/C(=N/c2ccccn2)SC1Cc1ccccc1 (stereo not given),.,.,-,.,.
COCc1cn(CC[C@H]2CC[C@@H](NC(=O)Nc3ccc4c(c3)OCO4)[C@H](CO)O2)nn1,-,-,-,-,-
CC(=O)N1C[C@@H]2C(c3ccc(Br)cc3)[C@H](C1)N2C(C)=O (stereo not given in full),.,.,-,.,.
CC(=O)Nc1nc(NCc2ccccc2Cl)n(-c2ccccc2)n1,-,-,77,-,-
CC(C)C[C@H]1CN(CCCC[C@@H]2CNC(=O)C(=O)N2Cc2ccccc2)C(=O)C(=O)N1Cc1ccccc1,90,-,-,-,-
CC(C)CN1CCC(=O)N([C@H](CN=[N+]=[N-])Cc2ccccc2)CC1,-,-,-,-,.
O=C(CCc1c[nH]c2ccccc12)Nc1ccc(Nc2ccccc2)cc1,-,-,-,.,-
SMILES,S100A4 inh HTS,RAD52 anneal inh,INS-1E GSIS act,AF4-AF9 inh,ERAP1 HTS inh
O=C(CCN1CCOCC1)c1ccccc1,-,-,105,-,-
Nc1ccc2ccccc2c1N=Nc1ccccc1,-,-,.,36,-
CCN(CC)CCNC(=O)c1cc2c(-c3ccc(Cl)cc3)nn(C)c2s1,-,60.6,-,-,.
Cc1ccc(NC2c3ncccc3C(=O)N2C2CCCCC2)cc1 (stereo not given),.,.,56,.,.
CC(C)Cn1c(O)c(/C=C2\C=NN=C2c2ccccc2)sc1=S,.,.,83,.,.
O=C1CSC(c2cccc(O)c2)N1Cc1ccccc1 (stereo not given),-,-,41.9,-,-
COCC(=O)Nc1ccc2c(c1)OC[C@H](C)N(Cc1cncnc1)C[C@@H](C)[C@H](OC)CN(C)C2=O,.,.,-,.,.
COc1cccc(C(=O)NNC(=O)c2cccnc2)c1,-,-,-,-,-
COc1cc(F)ccc1CN1CCC(n2nccc2NC(=O)C2CCOC2)CC1 (stereo not given),-,-,-,-,-
O=C(Nc1ccccc1F)N1CCCCN2[C@H](CO)[C@@H](c3ccc(C4=CCCCC4)cc3)[C@H]2C1,-,56,.,-,-
CC(C)OC(=O)N(C)C[C@@H]1OCc2cn(nn2)CCCC(=O)N([C@H](C)CO)C[C@@H]1C,-,-,-,-,-
O=C(Cc1ccc2c(c1)OCCO2)N1CCN(S(=O)(=O)c2cccc(Cl)c2Cl)CC1,-,-,-,30,-
O=C(c1cccc(C(F)(F)F)c1)N1CCCC1,-,-,-,-,-
O=[N+]([O-])c1ccccc1N=Nc1ccc(O)cc1O,-,-,.,-,-
CC1=NN(c2ccccc2)C(=O)C1/C=C1/NC(=S)NC1=O (stereo not given),-,-,-,-,-
O=C(N/N=C/c1cc(Cl)ccc1O)c1ccc(Br)cc1,.,.,41,.,.
CCOC(=O)C(Cc1ccnc2ccccc12)=NO,-,-,-,-,-
CC(C)C#Cc1ccc2c(c1)O[C@H](CN(C)S(=O)(=O)c1cn(C)cn1)[C@@H](C)CN([C@@H](C)CO)S2(=O)=O,-,-,-,-,-
N=c1c(C(=O)NC2CCCC2)cc2c(=O)n3ccccc3nc2n1CC1CCCO1 (stereo not given),-,-,-,-,-
CS(=O)(=O)c1nc(S(=O)(=O)c2ccc(Cl)cc2)c(N2CCCCCC2)s1,-,-,46.8,-,-
